Where “and” joins values, the source holds several entries; their conditions need not be identical. Equal values may be shown once.
Test system: Fibroblast
Test: Multiplex assay against human fibroblast
Format: toxicity, cell-based
How it was run: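 Compound was added to live cells that had been stained at seeding with Hoechst33342, BioTracker Green Microtubule Cytoskeleton Dye, MitoTracker Red and Annexin V Alexa Fluor 680, and imaging followed on a CQ1 microscope at 37°C and 5% CO2. CellPathfinder machine-learning gating divided cells into Hoechst high-intensity objects or normal cells, normal cells into healthy, pyknosed or fragmented nuclei, and pyknosed cells into mitotic or apoptotic. Tubulin, mitochondrial-mass and membrane-permeability phenotypes are per cents of healthy-nucleus cells.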

[1] = 12 h, 1 µM, compound concentration 1 uM
[2] = 12 h, 10 µM, compound concentration 10 uM
[3] = 24 h, 1 µM, compound concentration 1 uM
[4] = 24 h, 10 µM, compound concentration 10 uM
[5] = 48 h, 1 µM, compound concentration 1 uM
[6] = 48 h, 10 µM, compound concentration 10 uM

O=C(O)C(F)(F)F.O=C1NC(=O)/C(=C/c2c[nH]c(=O)c(-c3ccc(N4CCNCC4)nc3)c2)S1
Population Apoptotic (%) [1]: 11.76% and 21.95% | Population Fragmented Nuclei (%) [1]: 12.02% and 8.21% | Population Healthy Nuclei (%) [1]: 60.11% and 70.77% | Population Hoechst High Intensity Objects (%) [1]: 0% | Population Membrane Permeable-Phenotype (%) [1]: 3.64% and 0% | Population Mitochondria Different-Phenotype (%) [1]: 8.18% and 7.25% | Population Mitotic Cells (%) [1]: 88.24% and 78.05% | Population Normal (%) [1]: 100% | Population Pyknosed Nuclei (%) [1]: 27.87% and 21.03% | Population Tubulin-Different-Phenotype (%) [1]: 8.18% and 12.32% | Total Cell Count [1]: 183 and 195 | Population Apoptotic (%) [2]: 13.51% and 16.13% | Population Healthy Nuclei (%) [2]: 62.9% and 80.28% | Population Hoechst High Intensity Objects (%) [2]: 0% | Population Membrane Permeable-Phenotype (%) [2]: 5.98% and 3.51% | Population Mitochondria Different-Phenotype (%) [2]: 4.27% and 11.7% | Population Mitotic Cells (%) [2]: 86.49% and 83.87% | Population Normal (%) [2]: 100% | Population Pyknosed Nuclei (%) [2]: 19.89% and 14.55% | Total Cell Count [2]: 186 and 213 | Population Apoptotic (%) [3]: 10.42% and 17.86% | Population Fragmented Nuclei (%) [3]: 12.43% and 7.25% | Population Healthy Nuclei (%) [3]: 61.62% and 78.24% | Population Hoechst High Intensity Objects (%) [3]: 0% | Population Membrane Permeable-Phenotype (%) [3]: 4.39% and 3.97% | Population Mitochondria Different-Phenotype (%) [3]: 4.39% and 9.27% | Population Mitotic Cells (%) [3]: 89.58% and 82.14% | Population Normal (%) [3]: 100% | Population Pyknosed Nuclei (%) [3]: 25.95% and 14.51% | Population Tubulin-Different-Phenotype (%) [3]: 10.53% and 16.56% | Total Cell Count [3]: 185 and 193 | Population Apoptotic (%) [4]: 24.24% and 20.59% | Population Fragmented Nuclei (%) [4]: 13.83% and 5.22% | Population Healthy Nuclei (%) [4]: 68.62% and 80% | Population Hoechst High Intensity Objects (%) [4]: 0% | Population Membrane Permeable-Phenotype (%) [4]: 3.88% and 1.09% | Population Mitochondria Different-Phenotype (%) [4]: 4.65% and 6.52% | Population Mitotic Cells (%) [4]: 75.76% and 79.41% | Population Normal (%) [4]: 100% | Population Pyknosed Nuclei (%) [4]: 17.55% and 14.78% | Population Tubulin-Different-Phenotype (%) [4]: 10.85% and 20.11% | Total Cell Count [4]: 188 and 230 | Population Apoptotic (%) [5]: 26.32% and 27.27% | Population Fragmented Nuclei (%) [5]: 10.5% and 6.53% | Population Healthy Nuclei (%) [5]: 81.51% and 87.94% | Population Hoechst High Intensity Objects (%) [5]: 0% | Population Membrane Permeable-Phenotype (%) [5]: 1.03% and 1.71% | Population Mitochondria Different-Phenotype (%) [5]: 8.76% and 5.71% | Population Mitotic Cells (%) [5]: 73.68% and 72.73% | Population Normal (%) [5]: 100% | Population Pyknosed Nuclei (%) [5]: 7.98% and 5.53% | Population Tubulin-Different-Phenotype (%) [5]: 6.7% and 18.86% | Total Cell Count [5]: 238 and 199 | Population Apoptotic (%) [6]: 50% and 55.56% | Population Fragmented Nuclei (%) [6]: 7.94% and 3.6% | Population Healthy Nuclei (%) [6]: 88.89% and 92.34% | Population Hoechst High Intensity Objects (%) [6]: 0% | Population Membrane Permeable-Phenotype (%) [6]: 1.19% and 1.46% | Population Mitotic Cells (%) [6]: 50% and 44.44% | Population Normal (%) [6]: 100% | Population Pyknosed Nuclei (%) [6]: 3.17% and 4.05% | Total Cell Count [6]: 189 and 222

O=C(Nc1c[nH]nc1-c1nc2cc(CN3CCOCC3)ccc2[nH]1)NC1CC1 [AT-9283]
Population Apoptotic (%) [1]: 20% and 16.13% | Population Fragmented Nuclei (%) [1]: 9.94% and 5.09% | Population Healthy Nuclei (%) [1]: 62.43% and 80.56% | Population Hoechst High Intensity Objects (%) [1]: 0% | Population Membrane Permeable-Phenotype (%) [1]: 3.54% and 0.57% | Population Mitochondria Different-Phenotype (%) [1]: 14.16% and 13.22% | Population Mitotic Cells (%) [1]: 80% and 83.87% | Population Normal (%) [1]: 100% | Population Pyknosed Nuclei (%) [1]: 27.62% and 14.35% | Population Tubulin-Different-Phenotype (%) [1]: 24.78% and 24.71% | Total Cell Count [1]: 181 and 216 | Population Apoptotic (%) [2]: 30% and 36.21% | Population Fragmented Nuclei (%) [2]: 25% and 12.87% | Population Healthy Nuclei (%) [2]: 54.59% and 65.81% | Population Hoechst High Intensity Objects (%) [2]: 0% | Population Membrane Permeable-Phenotype (%) [2]: 19.63% and 13.41% | Population Mitochondria Different-Phenotype (%) [2]: 14.02% and 18.44% | Population Mitotic Cells (%) [2]: 70% and 63.79% | Population Normal (%) [2]: 100% | Population Pyknosed Nuclei (%) [2]: 20.41% and 21.32% | Population Tubulin-Different-Phenotype (%) [2]: 36.45% and 41.34% | Total Cell Count [2]: 196 and 272 | Population Apoptotic (%) [3]: 8.33% and 17.86% | Population Fragmented Nuclei (%) [3]: 12.64% and 5.88% | Population Healthy Nuclei (%) [3]: 67.58% and 68.78% | Population Hoechst High Intensity Objects (%) [3]: 0% | Population Membrane Permeable-Phenotype (%) [3]: 6.5% and 2.63% | Population Mitochondria Different-Phenotype (%) [3]: 13.01% and 9.87% | Population Mitotic Cells (%) [3]: 91.67% and 82.14% | Population Normal (%) [3]: 100% | Population Pyknosed Nuclei (%) [3]: 19.78% and 25.34% | Population Tubulin-Different-Phenotype (%) [3]: 28.46% and 22.37% | Total Cell Count [3]: 182 and 221 | Population Apoptotic (%) [4]: 38.98% and 73.44% | Population Fragmented Nuclei (%) [4]: 21.08% and 15.35% | Population Healthy Nuclei (%) [4]: 43.37% and 56.58% | Population Hoechst High Intensity Objects (%) [4]: 0% | Population Membrane Permeable-Phenotype (%) [4]: 23.61% and 16.28% | Population Mitochondria Different-Phenotype (%) [4]: 16.67% and 18.6% | Population Mitotic Cells (%) [4]: 61.02% and 26.56% | Population Normal (%) [4]: 100% | Population Pyknosed Nuclei (%) [4]: 35.54% and 28.07% | Population Tubulin-Different-Phenotype (%) [4]: 38.89% and 57.36% | Total Cell Count [4]: 166 and 228 | Population Apoptotic (%) [5]: 41.3% and 71.67% | Population Fragmented Nuclei (%) [5]: 16.56% and 16.58% | Population Healthy Nuclei (%) [5]: 54.14% and 51.34% | Population Hoechst High Intensity Objects (%) [5]: 0% | Population Membrane Permeable-Phenotype (%) [5]: 3.53% and 9.38% | Population Mitochondria Different-Phenotype (%) [5]: 11.76% and 7.29% | Population Mitotic Cells (%) [5]: 58.7% and 28.33% | Population Normal (%) [5]: 100% | Population Pyknosed Nuclei (%) [5]: 29.3% and 32.09% | Population Tubulin-Different-Phenotype (%) [5]: 23.53% and 35.42% | Total Cell Count [5]: 157 and 187 | Population Apoptotic (%) [6]: 43.48% and 91.01% | Population Fragmented Nuclei (%) [6]: 26.71% and 24.14% | Population Healthy Nuclei (%) [6]: 44.72% and 32.02% | Population Hoechst High Intensity Objects (%) [6]: 0% | Population Membrane Permeable-Phenotype (%) [6]: 12.5% and 29.23% | Population Mitochondria Different-Phenotype (%) [6]: 18.06% and 23.08% | Population Normal (%) [6]: 100% | Population Pyknosed Nuclei (%) [6]: 28.57% and 43.84% | Population Tubulin-Different-Phenotype (%) [6]: 27.78% and 72.31% | Total Cell Count [6]: 161 and 203
